For series [1], the system named is Plasmodium berghei. In words: Antiplasmodial activity against Plasmodium berghei ookinete form assessed as growth inhibition incubated for 22 hrs by GFP-based fluorescence microscopic analysis. In kind it is functional, organism-based.
For series [2], the system named is Plasmodium yoelii. Kind of series: Antiplasmodial activity against Plasmodium yoelli liver stage forms. The format is functional, organism-based.
Series [3] has as its system Plasmodium falciparum. In words: Antiplasmodial activity against late stage (IV/V) Plasmodium falciparum NF54 gametocytes transfected with GFP-LUC assessed as growth inhibition incubated for 72 hrs by mitotracker Red-CMXROS dye based fluorescence microscopic analysis. The format is functional, organism-based. The note with it: NF54, 72 h. In a few lines: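 NF54 pfs16-LUC-GFP stage IV–V gametocytes (10% parasitaemia, 0.1% haematocrit) exposed to compound in 0.4% DMSO, three concentrations per log, for 72 h at 37°C under 5% CO2/5% O2/90% N2. MitoTracker Red CM-H2Xros then added for 16 h and viable gametocytes counted by imaging.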

The test system of series [4] is Plasmodium falciparum. In words: Antiplasmodial activity against chloroquine-sensitive Plasmodium falciparum 3D7 infected in human red blood cells assessed as growth inhibition by SYBR Green fluorescence assay. In kind it is functional, organism-based, RBC. The note with it: 3D7, Erythrocyte. In a few lines:
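P. falciparum 3D7 grown in 5% human red cells in RPMI 1640 (pH 7.3) with 0.5% Albumax II, hypoxanthine and gentamicin at 37°C under 1% O₂/3% CO₂. Growth measured by SYBR green fluorescence (ex 485/em 528 nm), with mefloquine as assay control. EC50 calculated.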

Series [5] concerns MRC5. Kind of series: Antiproliferative activity against human MRC5 cells assessed as reduction in cell viability after 68 hrs by resazurin dye based fluorescence assay. To be noted: MRC5, 68 h. In a few lines: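 MRC-5 fibroblasts plated overnight as monolayers, exposed to compound pre-diluted in MEM for 68 h. Resazurin then added (final 50 μM) for 3 h, fluorescence read at ex 528/em 590 nm. Signal converted to % inhibition against high- and no-inhibition controls. Plates accepted at Z' > 0.5.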
(Alamar Blue is a resazurin reagent that responds to reducing activity.)

A short description of series [6]: Intrinsic clearance in CD1 mouse liver microsomes at 0.5 uM in presence of NADPH incubated upto 30 mins by UPLC-MS/MS analysis. The format is ADME, Microsome. The note with it: 0.5 h. The gist of the method: (§1)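 Compound at 0.5 μM incubated with female CD1 mouse, male Sprague-Dawley rat or pooled human liver microsomes (0.5 mg/mL, 50 mM potassium phosphate, pH 7.4). Reaction started with excess NADPH. Samples taken at 0-30 min, quenched in acetonitrile, analysed by UPLC-MS/MS. Verapamil used as control, single time course.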
In general terms: Microsomes from liver hold many membrane-bound enzymes, among them those of drug oxidation.

Series [7] in a line: Kinetic aqueous solubility of the compound by laser nephelometry. To be noted: read-out: Kinetic_solubility. The format is physicochemical. The gist of the method:
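Kinetic solubility measured by laser nephelometry. DMSO serial dilutions diluted into water to give final 100–5 μg/mL at 1.0% DMSO. Read immediately, in triplicate aliquots.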

Series [8] in a line: Permeability of the compound at 10 uM incubated for 5 hrs by UPLC-MS/MS analysis based PAMPA method. In kind it is ADME. The note with it: read-out: permeability. The gist of the method:
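PAMPA run on a lipid-oil-lipid tri-layer filter at pH 7.4. Compound at 10 μM in PBS (DMSO ≤5%) in donor wells, PBS in acceptor wells, kept 5 h at room temperature. Both compartments quantified by UPLC-MS/MS. Data accepted only when recovery exceeded 70%.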
(In general: The PAMPA barrier holds no transporters, so it reflects passive diffusion.)

The nature of series [9]: Intrinsic clearance in human liver microsomes at 0.5 uM in presence of NADPH incubated upto 30 mins by UPLC-MS/MS analysis. The format is ADME, Microsome. The note with it: 0.5 h. In a few lines: as §1
The target in series [10] is Voltage-gated inwardly rectifying potassium channel KCNH2 (Homo sapiens, UniProt Q12809). In words: Inhibition of human ERG by IonWorks patch-clamp electrophysiology method. The gist of the method:
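hERG K⁺ channel inhibition measured by IonWorks patch-clamp electrophysiology. Eight-point concentration-response curves made from 3-fold serial dilutions down from the maximum final assay concentration. Each curve generated on 2 occasions.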

Series [11] can be described thus: Clearance in NMRI mouse blood at 3 mg/kg, iv administered as bolus dose by UPLC-MS/MS analysis. In kind it is ADME, organism-based. The gist of the method:
(§2)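 Intravenous bolus solution, 3 mg free base/kg (5 mL/kg; 10% DMSO, 90% saline), given to female NMRI mice (n=3). Compound level in blood determined by UPLC-MS/MS. PK parameters derived from the blood concentration-time curve.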

A short description of series [12]: Volume of distribution at steady state in NMRI mouse at 3 mg/kg, iv administered as bolus dose by UPLC-MS/MS analysis. The format is ADME, organism-based. To be noted: in vivo, read-out: Vdss. The gist of the method: as §2
The nature of series [13]: Half-life in NMRI mouse at 3 mg/kg, iv administered as bolus dose by UPLC-MS/MS analysis. The note with it: in vivo. In kind it is ADME, organism-based. The gist of the method:
as §2

Series [14] in a line: Cmax in NMRI mouse at 10 mg/kg, po administered as gavage by UPLC-MS/MS analysis. More on the design: route oral, dose 10 mg/kg. To be noted: in vivo. In kind it is ADME, organism-based. The gist of the method:
(§3)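 Female NMRI mice (n=3) dosed by oral gavage as a solution at 10 mg free base/kg (10 mL/kg; vehicle 5 or 10% DMSO, 40% PEG400). Blood levels measured by UPLC-MS/MS. Parameters derived from the blood concentration-time curve.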

Series [15] is described as follows: AUC in NMRI mouse at 10 mg/kg, po administered as gavage by UPLC-MS/MS analysis. More on the design: dose 10 mg/kg. To be noted: in vivo. The format is ADME, organism-based. In a few lines: as §3
Series [16] can be described thus: Tmax in NMRI mouse at 10 mg/kg, po administered as gavage by UPLC-MS/MS analysis. The format is ADME, organism-based. To be noted: in vivo. The gist of the method: as §3
Series [17] can be described thus: Oral bioavailability in NMRI mouse at 10 mg/kg administered via gavage by UPLC-MS/MS analysis. The format is ADME, organism-based. The note with it: in vivo. The gist of the method: as §3
For series [18], the system named is Plasmodium berghei. Kind of series: Antiplasmodial activity against Plasmodium berghei ANKA infected in NMRI mouse assessed as reduction in parasitemia at 30 mg/kg, po QD for 4 days. The format is functional. More on the design: scale not given: the % may be the effect or the level left. The note with it: time 4 day. In a few lines: (§4)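 Female NMRI mice (n=3 per group, randomized, not blinded) infected with GFP-transfected P. berghei ANKA. Oral dosing once daily for 4 days in 10% DMSO/40% PEG400/50% water or HPMC suspension vehicle. Parasitaemia measured by flow cytometry on blood collected 96 h after infection. Mice watched for toxicity over 4 h post-dose each day.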

Series [19] concerns Plasmodium berghei. In words: Antiplasmodial activity against Plasmodium berghei ANKA infected in NMRI mouse assessed as survival days at 30 mg/kg, po QD for 4 days. The format is functional. To be noted: time 4 day.
The test system of series [20] is Plasmodium berghei. Kind of series: Antiplasmodial activity against Plasmodium berghei ANKA infected in NMRI mouse assessed as reduction in parasitemia at 10 mg/kg, po QD for 4 days. In kind it is functional. More on the design: scale not given: the % may be the effect or the level left. The note with it: time 4 day. The gist of the method:
as §4

For series [21], the system named is Plasmodium berghei. Kind of series: Antiplasmodial activity against Plasmodium berghei ANKA infected in NMRI mouse assessed as survival days at 10 mg/kg, po QD for 4 days. In kind it is functional. The note with it: time 4 day.
Series [22] has as its system Plasmodium berghei. In words: Antiplasmodial activity against Plasmodium berghei infected in NMRI mouse assessed as reduction in parasitemia at 3 mg/kg, po QD for 4 days. In kind it is functional. Details: scale not given: the % may be the effect or the level left. To be noted: time 4 day. The gist of the method:
as §4

In series [23] the test system is Plasmodium berghei. In words: Antiplasmodial activity against Plasmodium berghei ANKA infected in NMRI mouse assessed as survival days at 3 mg/kg, po QD for 4 days. The format is functional. The note with it: time 4 day.
Series [24] relates to Plasmodium berghei. In words: Antiplasmodial activity against Plasmodium berghei ANKA infected in NMRI mouse assessed as reduction in parasitemia at 1 mg/kg, po QD for 4 days. The format is functional. More on the design: scale not given: the % may be the effect or the level left. To be noted: time 4 day. The gist of the method: as §4
In series [25] the test system is Plasmodium berghei. In words: Antiplasmodial activity against Plasmodium berghei ANKA infected in NMRI mouse assessed as survival days at 1 mg/kg, po QD for 4 days. To be noted: time 4 day. In kind it is functional.
Series [26] relates to Plasmodium berghei. Kind of series: Antiplasmodial activity against GFP-transfected Plasmodium berghei ANKA infected in NMRI mouse assessed as reduction in parasitemia by measuring effective dose administered once daily oral dose for 4 days. To be noted: 96 h, time 4 day. The format is functional. In a few lines:
as §4

The subject of series [27] is HepG2. In words: Antiproliferative activity against human HepG2 cells assessed as reduction in cell viability. The format is cell-based.
The nature of series [28]: Protein binding in CD1 mouse plasma measured after 5 hr by UPLC-MS/MS analysis based equilibrium dialysis method. In kind it is ADME, cell-free. The note with it: mouse, 5 h. The gist of the method:
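Equilibrium dialysis of female CD1 mouse plasma spiked at 10 μg/mL (12-14 kDa membrane) against isotonic buffer for 5 h at ~37°C with shaking. Unbound fraction taken as the buffer/plasma peak-area ratio by UPLC-MS/MS. n=6 replicates, run in triplicate.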

Values after ≈ are worked out from the molar mass of the structure shown.

Broadly, the EC50 is the concentration needed to bring the measured effect to its halfway point. The IC50 is the concentration that gives 50% inhibition. A word on the clearance: it is a measure of how efficiently the substance is removed, as volume per time. Usually half-life stands for the time in which the quantity being followed falls by half. As a reminder, the Cmax is the maximum level reached in the sampled fluid or tissue. The AUC is concentration integrated over time. In general, Tmax refers to the time from dosing to the highest level. As usually defined, the bioavailability is the share of a dose that reaches the circulation, judged against a reference dose that is usually intravenous.

Voltage-gated inwardly rectifying potassium channel KCNH2, sequence (Q12809 whole entry): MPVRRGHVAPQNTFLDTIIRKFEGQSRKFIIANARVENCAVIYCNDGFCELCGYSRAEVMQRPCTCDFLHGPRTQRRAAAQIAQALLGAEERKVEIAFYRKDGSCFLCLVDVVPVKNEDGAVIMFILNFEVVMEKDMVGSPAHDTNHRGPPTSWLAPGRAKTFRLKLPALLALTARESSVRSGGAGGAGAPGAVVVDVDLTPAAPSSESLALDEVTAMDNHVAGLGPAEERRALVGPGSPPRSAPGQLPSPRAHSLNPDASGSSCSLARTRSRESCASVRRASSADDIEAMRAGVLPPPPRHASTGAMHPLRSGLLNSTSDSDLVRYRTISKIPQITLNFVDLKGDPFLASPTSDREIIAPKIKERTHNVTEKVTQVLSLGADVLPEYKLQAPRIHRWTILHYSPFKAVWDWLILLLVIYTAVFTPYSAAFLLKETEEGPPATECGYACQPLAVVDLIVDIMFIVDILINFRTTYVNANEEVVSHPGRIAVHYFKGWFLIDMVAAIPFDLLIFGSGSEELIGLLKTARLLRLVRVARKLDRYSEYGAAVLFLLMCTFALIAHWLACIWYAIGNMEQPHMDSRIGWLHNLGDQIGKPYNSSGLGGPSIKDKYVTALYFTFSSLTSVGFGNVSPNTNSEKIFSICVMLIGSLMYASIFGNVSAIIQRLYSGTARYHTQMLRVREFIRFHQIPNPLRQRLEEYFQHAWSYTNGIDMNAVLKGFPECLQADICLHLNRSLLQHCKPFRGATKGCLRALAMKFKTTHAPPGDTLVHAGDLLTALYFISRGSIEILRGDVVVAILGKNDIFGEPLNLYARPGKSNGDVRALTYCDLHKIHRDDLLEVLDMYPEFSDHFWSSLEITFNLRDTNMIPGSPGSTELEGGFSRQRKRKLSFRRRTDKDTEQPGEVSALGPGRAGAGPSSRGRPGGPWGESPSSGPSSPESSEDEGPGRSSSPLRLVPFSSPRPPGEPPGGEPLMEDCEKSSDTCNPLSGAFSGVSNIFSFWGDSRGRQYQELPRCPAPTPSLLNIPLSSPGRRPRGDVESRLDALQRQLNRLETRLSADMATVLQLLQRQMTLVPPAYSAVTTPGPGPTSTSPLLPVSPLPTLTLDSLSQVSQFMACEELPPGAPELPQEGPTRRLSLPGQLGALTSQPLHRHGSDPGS

As for `O=C(NCCN1CCCC1)c1cc(NCCCCN2CCOCC2)nc2ccc(Cl)cc12`, the EC50 in series [1] amounted to 5 nM; in series [2] it was 18 nM; in [3] it was 104 nM; in series [4], 4 nM; in series [5], 13000 nM. Also, the CLH in series [6] was 2 mL/min/g; in series [9] it was < 1 mL/min/g. Besides, in series [7], the solubility kinetic worked out at 217 µM (≈ 99.8 µg/mL). In addition, the Papp at 5 h, 10 µM in [8] is 0.2 ×10⁻⁶ cm/s. The IC50 in [10] was > 11000 nM. The molecule further came in with a clearance in series [11] of 4 mL/min/kg. For the same molecule, the Vd in [12] is 3.5 L/kg. The half-life in series [13] was 12.5 h. Further, the concentration in series [14] peaked (Cmax) at 579 ng/mL. In series [15], the AUC is 2940 ng·h/mL. For the same molecule, in series [16], the Tmax was 2 h. In series [17], this molecule showed a bioavailability of 16%. The Activity in [18] is recorded as 99.8%; in series [20], 99.7%; in series [22] it was 96%; in series [24], 48%. In addition, the Survival was found to be 22 days in series [19], 15 days in series [21], 9 days in series [23] and 6 days in series [25]. For the same molecule, the ED90 in series [26] stood at 2.6 mg/kg.
Consider `O=C(NCCN1CCC1)c1cc(-c2ccc(CN3CCOCC3)cc2)nc2ccc(F)cc12`, for which the EC50 in [4] is 4 nM; in [27], 41000 nM. In addition, the CLH in [6] was found to be 0.5 mL/min/g. For the same molecule, in series [7], the solubility kinetic came out at 71 µM (≈ 31.8 µg/mL). For the same molecule, the Papp at 5 h, 10 µM in series [8] was 7.5 ×10⁻⁶ cm/s. Moreover, the Activity in series [20] was found to be 99.1%; in series [22], 99.2%. For the same molecule, the Survival in [21] was determined as 20.3 days; in [23], 9.3 days.
In the case of `O=C(NCCN1CCCC1)c1cc(-c2ccc(S(=O)(=O)N3CCOCC3)cc2)nc2ccc(F)cc12`, the EC50 is 15 nM in series [1], 152 nM in series [3], 4 nM in series [4] and 21000 nM in series [5]. Also, in series [6], the CLH turned out to be 1.9 mL/min/g. In [7], the solubility kinetic was 109 µM (≈ 55.9 µg/mL). Moreover, the Papp at 5 h, 10 µM in series [8] came out at 2.9 ×10⁻⁶ cm/s. The PPB in series [28] was determined as 75%. This molecule also came in with an IC50 in [10] of 11000 nM.
`CN(CCN1CCCC1)C(=O)c1cc(-c2ccc(CN3CCOCC3)cc2)nc2ccc(F)cc12`: the 50% effective concentration (EC50) in series [4] is 87 nM; in [27], > 50000 nM. The CLH in series [6] was < 0.5 mL/min/g. The solubility kinetic in series [7] was > 210 µM. Also, in series [8], the Papp at 5 h, 10 µM is 13.7 ×10⁻⁶ cm/s.

The record behind these values is ChEMBL document CHEMBL4680079, “Discovery of a Quinoline-4-carboxamide Derivative with a Novel Mechanism of Action, Multistage Antimalarial Activity, and Potent in Vivo Efficacy” (J Med Chem, 2016).
